The values that follow come from ChEMBL document CHEMBL4270544, “Design, synthesis and biological evaluation of a novel tubulin inhibitor 7a3 targeting the colchicine binding site” (Eur J Med Chem, 2018).

The subject of assay [1] is MDA-MB-231. As to the kind of experiment: Antiproliferative activity against human MDA-MB-231 cells after 72 hrs by CCK8 assay. It counts as functional, cell-based. The note with it: MDA-MB-231, 72 h. The essentials: (§1)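 CCK-8 proliferation assay with CA-4 as positive control. IC50 is the concentration giving 50% inhibition of proliferation. Mean ± SEM from three independent experiments.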
For orientation: Tetrazolium assays rely on reduction of a dye to a coloured formazan, in cell work by metabolically active cells.

Assay [2] relates to SK-OV-3. Put plainly: Antiproliferative activity against human SKOV3 cells after 72 hrs by CCK8 assay. The assay is classed as functional, cell-based. The note with it: SK-OV-3, 72 h. The method in brief:
as §1

Assay [3] deals with HeLa. Put plainly: Antiproliferative activity against human HeLa cells after 72 hrs by CCK8 assay. It counts as functional, cell-based. The method in brief:
as §1

The subject of assay [4] is CT26. Put plainly: Antiproliferative activity against mouse CT26 cells after 72 hrs by CCK8 assay. The assay is classed as functional, cell-based. The note with it: CT26, 72 h. The method in brief:
as §1

In assay [5] the test system is A549. As to the kind of experiment: Antiproliferative activity against human A549 cells after 72 hrs by CCK8 assay. Particulars: A549, 72 h. It counts as functional, cell-based. The essentials:
as §1

In assay [6] the test system is MCF7. Put plainly: Antiproliferative activity against human MCF7 cells after 72 hrs by CCK8 assay. It counts as functional, cell-based. Particulars: MCF7, 72 h. The method in brief:
as §1

Assay [7] concerns SK-OV-3. As to the kind of experiment: Antimigratory activity against human SKOV3 cells assessed as number of migrated cells at 50 nM after 24 hrs by crystal violet staining based transwell migration assay (reference value: 49.3 to 50.7). It counts as functional.
The species named for assay [8] is Bos taurus. As to the kind of experiment: Inhibition of bovine MAP-rich tubulin polymerization at 10 uM measured every 1 min for 30 mins relative to control. The method in brief: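 Purified tubulin polymerization followed at 37 °C by absorbance at 340 nm, read every 1 min for 30 min. Test concentrations 2.5, 10 and 40 µM. CA-4 at 10 µM served as positive control and DMSO (1%, v/v) as vehicle. Polymerization is expressed relative to the vehicle group.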

Assay [9] concerns SK-OV-3. As to the kind of experiment: Antimigratory activity against human SKOV3 cells assessed as wound closure at 80 nM after 24 hrs by microscopy based scratch wound assay (reference value: 79.5 +/- 2.8%). The assay is classed as functional.
Assay [10] has as its system SK-OV-3. Put plainly: Antimigratory activity against human SKOV3 cells assessed as number of migrated cells at 25 nM after 24 hrs by crystal violet staining based transwell migration assay (reference value: 49.3 to 50.7). It counts as functional.
Assay [11] has as its system SK-OV-3. Put plainly: Antimigratory activity against human SKOV3 cells assessed as number of migrated cells at 100 nM after 24 hrs by crystal violet staining based transwell migration assay (reference value: 49.3 to 50.7). It counts as functional.
Assay [12] has as its system SK-OV-3. Put plainly: Antimigratory activity against human SKOV3 cells assessed as wound closure at 160 nM after 24 hrs by microscopy based scratch wound assay (reference value: 79.5 +/- 2.8%). It counts as functional.

Active and inactive are the calls of the source. The calls are words filed in the database; no cut-off is given here.

Consider `COc1cc(-c2nn(C(C)(C)C)c(N)c2-c2ccc(SC)cc2)cc(OC)c1OC`, for which the IC50 in assay [1] came to 20800 nM; in [2], 24200 nM.

For `CCOc1ccc(-c2c(-c3cc(OC)c(OC)c(OC)c3)nn(-c3ccc(OC)cc3)c2N)cc1`, the results for the IC50 in assay [1] and in assay [2] were 2010 nM and 1210 nM, respectively.

On to `COc1ccc(-n2nc(-c3cc(OC)c(OC)c(OC)c3)c(-c3ccc(OC)c(F)c3)c2N)cc1`, for which the IC50 worked out at 18400 nM in assay [1] and 14700 nM in assay [2].

On to `COc1ccc(-c2c(-c3cc(OC)c(OC)c(OC)c3)nn(C(C)(C)C)c2N)cc1F`, for which the IC50 in [1] came out at 29500 nM; in assay [2] it was 16900 nM.

Consider `COc1cc(-c2nn(C)c(N)c2-c2ccc(SC)cc2)cc(OC)c1OC`, for which the results for the IC50 in assay [1] and in [2] were 748 nM and 438 nM, respectively.

Take `COc1ccc(-c2cnn(C)c2-c2cc(OC)c(OC)c(OC)c2)cc1F`: the IC50 was found to be 112 nM in assay [3]; 151 nM in assay [4]; 57 nM in assay [1]; 187 nM in [5]; 113 nM in [6]; 66 nM in assay [2].

Regarding `COc1ccc(-c2c(-c3cc(OC)c(OC)c(OC)c3)nn(-c3ccc(F)cc3)c2N)cc1F`, the IC50 in [1] was determined as 24600 nM; in assay [2] it was 33200 nM.

For the compound `COc1ccc(-c2c(-c3cc(OC)c(OC)c(OC)c3)nn(C(C)(C)C)c2N)cc1`, the IC50 in assay [1] amounted to 31300 nM; in [2], 40300 nM.

For `COc1cc(-c2c(-c3ccc(SC)cc3)cnn2C)cc(OC)c1OC`, the IC50 in assay [1] came to 41 nM; in assay [2], 52 nM.

In the case of `COc1ccc(-c2cn(C)nc2-c2cc(OC)c(OC)c(OC)c2)cc1F`, the IC50 in assay [3] worked out at 28.8 nM; in [4], 58.7 nM; in assay [1], 41 nM; in [5], 141 nM; in [6] it was 37.2 nM; in [2] it was 55 nM.

As to `COc1ccc(-c2c(-c3cc(OC)c(OC)c(OC)c3)nn(-c3ccc(OC)cc3)c2N)cc1`, the IC50 in assay [1] worked out at 15900 nM; in assay [2] it was 19000 nM.

As for `CCOc1ccc(-c2c(-c3cc(OC)c(OC)c(OC)c3)nn(C)c2N)cc1`, the IC50 turned out to be 490 nM in [1] and 338 nM in assay [2].

For the compound `COc1ccc(-c2cnn(C)c2-c2cc(OC)c(OC)c(OC)c2)cc1`, the IC50 in assay [1] came to 74 nM; in assay [2] it was 69 nM.

As to `CCOc1ccc(-c2c(-c3cc(OC)c(OC)c(OC)c3)nn(-c3ccc(F)cc3)c2N)cc1`, the values for the IC50 in assay [1] and in assay [2] were 1660 nM and 2830 nM, respectively.

As to `COc1ccc(-n2nc(-c3cc(OC)c(OC)c(OC)c3)c(-c3ccc(SC)cc3)c2N)cc1`, the IC50 in [1] was determined as 7050 nM; in [2], 14000 nM.

On to `COc1ccc(-c2c(-c3cc(OC)c(OC)c(OC)c3)nn(C)c2N)cc1F`, for which the IC50 in [1] was 36400 nM; in [2], 31800 nM.

In the case of `COc1ccc(-c2c(-c3cc(OC)c(OC)c(OC)c3)nn(C)c2N)cc1`, the IC50 came out at 31100 nM in [1] and 16300 nM in assay [2].

Regarding `CCOc1ccc(-c2c(-c3cc(OC)c(OC)c(OC)c3)nn(C(C)(C)C)c2N)cc1`, the IC50 is 2570 nM in assay [1] and 1120 nM in assay [2].

Take `COc1ccc(-c2cn(C)nc2-c2cc(OC)c(OC)c(OC)c2)cc1`: the IC50 in assay [1] is 166 nM; in assay [2], 89 nM.

As to `COc1cc(-c2nn(C)cc2-c2ccc(SC)cc2)cc(OC)c1OC`, the IC50 in assay [1] was 307 nM; in assay [2] it was 155 nM.

With `COc1cc(-c2nn(-c3ccc(F)cc3)c(N)c2-c2ccc(SC)cc2)cc(OC)c1OC`, the IC50 in [1] is 22900 nM; in assay [2], 7370 nM.

For the compound `COc1ccc(-c2c(-c3cc(OC)c(OC)c(OC)c3)nn(-c3ccc(F)cc3)c2N)cc1`, the half-maximal inhibitory concentration (IC50) in assay [1] was 33700 nM; in assay [2] it was 28900 nM.

Turning to `COc1ccc(/C=C\c2cc(OC)c(OC)c(OC)c2)cc1O` [COMBRETASTATIN A4], the Activity in assay [7] was 20.7; in assay [9], 41.9%; in [10], 26.3; in assay [11], 18.3; in [12], 29.2%. Also, the inhibition result in assay [8] is “Active”. The IC50 in [3] was found to be 14.2 nM; in assay [4] it was 45.1 nM; in [1], 4.5 nM; in assay [5], 94.3 nM; in assay [6], 39.1 nM; in assay [2], 5.9 nM.

With `CCOc1ccc(-c2cnn(C)c2-c2cc(OC)c(OC)c(OC)c2)cc1`, the IC50 in [3] came to 93.1 nM; in assay [4], 165 nM; in [1], 72 nM; in assay [5], 99 nM; in assay [6], 39.9 nM; in assay [2], 43 nM.

What is called IC50 is the midpoint of a concentration-inhibition curve.
